The target in experiment [1] is Aldo-keto reductase family 1 member A1 (Rattus norvegicus) (UniProt P51635). The experiment in a line: Inhibition of Fischer-344 rat kidney ALR1 using D-glycuronate as substrate at 10' -5 M by spectrophotometry.
For experiment [2], the target named is Aldo-keto reductase family 1 member A1 (Rattus norvegicus, UniProt P51635). The experiment in a line: Inhibition of Fischer-344 rat kidney ALR1 using D-glycuronate as substrate by spectrophotometry.
For experiment [3], the species on record is Rattus norvegicus. Nature of the experiment: Selectivity index, ratio of IC50 for Fischer-344 rat kidney ALR1 to IC50 for Fischer-344 rat lens ALR2. The class given is tissue-based. As to conditions: Lens of camera-type eye. The gist of the method:
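Selectivity index calculated from the IC50 values of two spectrophotometric NADPH-consumption assays (340 nm). Rat kidney ALR1 was measured at 37 °C and rat lens ALR2 at 30 °C. Each IC50 was derived by least-squares fitting of triplicate five-concentration log(dose)–response data.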

For experiment [4], the target named is Aldo-keto reductase family 1 member B1 (Rattus norvegicus, UniProt P07943). Nature of the experiment: Inhibition of Fischer-344 rat lens ALR2 by spectrophotometry.

Chain of Aldo-keto reductase family 1 member A1 (P51635 whole entry, looked up): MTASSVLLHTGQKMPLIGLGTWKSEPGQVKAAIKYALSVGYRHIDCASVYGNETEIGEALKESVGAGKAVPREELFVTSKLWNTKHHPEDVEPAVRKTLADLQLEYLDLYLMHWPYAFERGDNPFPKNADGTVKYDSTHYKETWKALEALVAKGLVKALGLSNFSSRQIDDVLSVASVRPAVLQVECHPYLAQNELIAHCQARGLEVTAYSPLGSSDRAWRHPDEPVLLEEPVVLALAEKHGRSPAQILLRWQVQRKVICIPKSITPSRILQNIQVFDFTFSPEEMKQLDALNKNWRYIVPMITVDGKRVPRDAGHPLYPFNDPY
Chain of Aldo-keto reductase family 1 member A1 (Rattus norvegicus) (P51635 whole entry, looked up): as above

As to `O=C(c1ccc(OC(F)(F)F)cc1)c1ccn(-c2cc(F)c(O)c(F)c2)c1`, in experiment [1], the inhibition (commonly the share of the control response that was lost under treatment) was 38%. Moreover, the results for the IC50 in experiment [2] and in experiment [4] were 13.1 µM and 0.75 µM, respectively. Besides, the Ratio IC50 in experiment [3] amounted to 17.5.

With `O=C(c1ccc(Br)cc1F)c1cccn1-c1cc(F)c(O)c(F)c1`, the inhibition in experiment [1] worked out at 96.8%. Further, the IC50 in experiment [2] and in experiment [4] was 0.19 µM throughout. Besides, the Ratio IC50 in experiment [3] was 1.

Consider `O=C(c1ccn(-c2cc(F)c(O)c(F)c2)c1)c1ccc(Br)cc1F`, for which the half-inhibitory concentration (IC50) – broadly, the midpoint of a concentration-inhibition curve – in experiment [2] was 4.31 µM; in experiment [4], 0.4 µM.

For the compound `O=C(c1cccn1-c1cc(F)c(O)c(F)c1)C(F)(F)F`, the inhibition in experiment [1] came out at 26.5%. Further, the values for the IC50 in experiment [2] and in experiment [4] were 18.9 µM and 0.93 µM, respectively. Also, in experiment [3], the Ratio IC50 stood at 20.3.

On to `O=C(c1ccc(-c2ccccc2)cc1)c1cccn1-c1cc(F)c(O)c(F)c1`, for which, in experiment [1], the inhibition came out at 5.85%. In addition, the results for the concentration for half-maximal inhibition (IC50) in experiment [2] and in experiment [4] were 121 µM and 0.51 µM, respectively. Moreover, the Ratio IC50 in experiment [3] stood at 238.

In experiment [1], `O=C(c1ccc(-c2ccccc2)cc1)c1ccn(-c2cc(F)c(O)c(F)c2)c1` returned an inhibition of 72.8%. The IC50 in experiment [2] came out at 5.63 µM; in experiment [4], 2.3 µM. Also, the Ratio IC50 in experiment [3] turned out to be 1.87.

In experiment [1], `O=C(c1ccc(OC(F)(F)F)cc1)c1cccn1-c1cc(F)c(O)c(F)c1` displayed an inhibition of 30.9%. The IC50 in experiment [2] was determined as 16.2 µM; in experiment [4], 0.52 µM. Besides, in experiment [3], the Ratio IC50 amounted to 31.1.

These data come from ChEMBL document CHEMBL2311444, “Synthesis of derivatives of the keto-pyrrolyl-difluorophenol scaffold: some structural aspects for aldose reductase inhibitory activity and selectivity” (Bioorg Med Chem, 2013).
